# Test results reported in ChEMBL document CHEMBL1275392, “Assessment of chemoselective neoglycosylation methods using chlorambucil as a model” (2010).
# Columns and labels:
# [1] = test system: IGROV-1; assay: Growth inhibition of human IGROV1 cells after 7 days by celltiter-glo assay; type: functional; settings: IGROV-1, 168 h
# [2] = test system: SR; assay: Growth inhibition of human SR cells after 7 days by celltiter-glo assay; type: functional; settings: 168 h
# [3] = test system: PC-3; assay: Growth inhibition of human PC3 cells at 10 uM after 7 days by celltiter-glo assay; type: functional; settings: PC-3, 168 h, read-out: GI
# [4] = test system: HL-60(TB); assay: Growth inhibition of human HL-60(TB) cells after 7 days by celltiter-glo assay; type: functional; settings: HL-60, 168 h
# [5] = test system: DU-145; assay: Growth inhibition of human DU145 cells after 7 days by celltiter-glo assay; type: functional; settings: DU-145, 168 h
# [6] = test system: M14; assay: Growth inhibition of human M14 cells after 7 days by celltiter-glo assay; type: functional; settings: M14, 168 h
# [7] = test system: OVCAR-8; assay: Growth inhibition of human OVCAR8 cells at 10 uM after 7 days by celltiter-glo assay; type: functional; settings: OVCAR-8, 168 h, read-out: GI
# [8] = test system: U-251; assay: Growth inhibition of human U251 cells after 7 days by celltiter-glo assay; type: functional; settings: U-251, 168 h
# [9] = test system: SF-539; assay: Growth inhibition of human SF539 cells at 10 uM after 7 days by celltiter-glo assay; type: functional; settings: SF-539, 168 h, read-out: GI
# [10] = test system: HT-29; assay: Ratio of compound GI50 to chlorambucil GI50 for human HT-29 cells; type: functional
# [11] = test system: K562; assay: Growth inhibition of human K562 cells at 10 uM after 7 days by celltiter-glo assay; type: functional; settings: K562, 168 h, read-out: GI
# [12] = test system: OVCAR-4; assay: Growth inhibition of human OVCAR4 cells at 10 uM after 7 days by celltiter-glo assay; type: functional; settings: OVCAR-4, 168 h, read-out: GI
# [13] = test system: SK-OV-3; assay: Growth inhibition of human SKOV3 cells after 7 days by celltiter-glo assay; type: functional; settings: SK-OV-3, 168 h
# [14] = test system: T47D; assay: Growth inhibition of human T47D cells after 7 days by celltiter-glo assay; type: functional; settings: 168 h
# [15] = test system: SF-268; assay: Growth inhibition of human SF268 cells after 7 days by celltiter-glo assay; type: functional; settings: SF-268, 168 h
# [16] = test system: T47D; assay: Growth inhibition of human T47D cells at 10 uM after 7 days by celltiter-glo assay; type: functional; settings: 168 h, read-out: GI
# [17] = test system: HOP-62; assay: Growth inhibition of human HOP62 cells at 10 uM after 7 days by celltiter-glo assay; type: functional; settings: HOP-62, 168 h, read-out: GI
# [18] = test system: MCF7; assay: Growth inhibition of human MCF7 cells after 7 days by celltiter-glo assay; type: functional; settings: MCF7, 168 h
# [19] = test system: SK-MEL-28; assay: Growth inhibition of human SK-MEL-28 cells at 10 uM after 7 days by celltiter-glo assay; type: functional; settings: SK-MEL-28, 168 h, read-out: GI
# [20] = test system: ACHN; assay: Growth inhibition of human ACHN cells after 7 days by celltiter-glo assay; type: functional; settings: 168 h
# [21] = test system: TK-10; assay: Growth inhibition of human TK10 cells at 10 uM after 7 days by celltiter-glo assay; type: functional; settings: TK-10, 168 h, read-out: GI
# [22] = test system: HCC 2998; assay: Growth inhibition of human HCC2998 cells at 10 uM after 7 days by celltiter-glo assay; type: functional; settings: HCC 2998, 168 h, read-out: GI
# [23] = test system: NCI-H322M; assay: Growth inhibition of human NCI-H322M cells after 7 days by celltiter-glo assay; type: functional; settings: 168 h
# [24] = test system: NCI-H23; assay: Growth inhibition of human NCI-H23 cells after 7 days by celltiter-glo assay; type: functional; settings: NCI-H23, 168 h
# [25] = test system: SR; assay: Growth inhibition of human SR cells at 10 uM after 7 days by celltiter-glo assay; type: functional; settings: 168 h, read-out: GI
# [26] = test system: MDA-MB-468; assay: Growth inhibition of human MDA-MB-468 cells at 10 uM after 7 days by celltiter-glo assay; type: functional; settings: MDA-MB-468, 168 h, read-out: GI
# [27] = Growth inhibition of human […] cells at 10 uM after 7 days by celltiter-glo assay; type: functional; settings: 168 h, read-out: GI
# [28] = test system: COLO 205; assay: Growth inhibition of human COLO205 cells after 7 days by celltiter-glo assay; type: functional; settings: COLO 205, 168 h
# [29] = test system: SK-OV-3; assay: Growth inhibition of human SKOV3 cells at 10 uM after 7 days by celltiter-glo assay; type: functional; settings: SK-OV-3, 168 h, read-out: GI
# [30] = test system: OVCAR-8; assay: Growth inhibition of human OVCAR8 cells after 7 days by celltiter-glo assay; type: functional; settings: OVCAR-8, 168 h
# [31] = test system: HL-60(TB); assay: Growth inhibition of human HL-60(TB) cells at 10 uM after 7 days by celltiter-glo assay; type: functional; settings: HL-60, 168 h, read-out: GI
# [32] = test system: SN12C; assay: Growth inhibition of human SN12C cells at 10 uM after 7 days by celltiter-glo assay; type: functional; settings: 168 h, read-out: GI
# [33] = test system: SK-MEL-5; assay: Growth inhibition of human SK-MEL-5 cells after 7 days by celltiter-glo assay; type: functional; settings: SK-MEL-5, 168 h
# [34] = Growth inhibition of human p53 deficient Hep3B cells after 7 days by celltiter-glo assay; type: functional, Hep 3B2; settings: 168 h
# Summary of the method: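 Cells seeded at 500 per well in 384-well plates. Compounds came from 30 mM DMSO stocks, serially diluted and tested in quadruplicate. Incubation was 7 d at 37 °C under 5% CO2. Calcein AM (10 μM) and EthD-1 were added, followed by a fluorescence read. CellTiter-Glo lysis was then done for 10 min at room temperature, with a luminescence read. GI50 came from curve fitting.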
# [35] = test system: A549; assay: Growth inhibition of human A549 cells at 10 uM after 7 days by celltiter-glo assay; type: functional; settings: A549, 168 h, read-out: GI
# [36] = test system: ACHN; assay: Growth inhibition of human ACHN cells at 10 uM after 7 days by celltiter-glo assay; type: functional; settings: 168 h, read-out: GI
# [37] = test system: HOP-92; assay: Growth inhibition of human HOP92 cells after 7 days by celltiter-glo assay; type: functional; settings: HOP-92, 168 h
# [38] = test system: OVCAR-3; assay: Growth inhibition of human OVCAR-3 cells at 10 uM after 7 days by celltiter-glo assay; type: functional; settings: OVCAR-3, 168 h, read-out: GI
# [39] = test system: SW-620; assay: Growth inhibition of human SW620 cells at 10 uM after 7 days by celltiter-glo assay; type: functional; settings: SW-620, 168 h, read-out: GI
# [40] = test system: UACC-62; assay: Growth inhibition of human UACC62 cells after 7 days by celltiter-glo assay; type: functional; settings: UACC-62, 168 h
# [41] = test system: HCT-116; assay: Growth inhibition of human HCT116 cells at 10 uM after 7 days by celltiter-glo assay; type: functional; settings: HCT-116, 168 h, read-out: GI
# [42] = test system: A549; assay: Growth inhibition of human A549 cells expressing p53 after 7 days by celltiter-glo assay; type: functional; settings: A549, 168 h
# [43] = test system: HOP-92; assay: Growth inhibition of human HOP92 cells at 10 uM after 7 days by celltiter-glo assay; type: functional; settings: HOP-92, 168 h, read-out: GI
# [44] = test system: CAKI-1; assay: Growth inhibition of human Caki1 cells at 10 uM after 7 days by celltiter-glo assay; type: functional; settings: CAKI-1, 168 h, read-out: GI
smiles,measurement,setting,value
CON(CCCc1ccc(N(CCCl)CCCl)cc1)C1OC[C@@H](O)[C@@H]1O (some centres undefined),GI50,[1],1210 nM
same,GI50,[2],386 nM
same,inhibition of growth at 10 µM,[3],72.5%
same,GI50,[4],1880 nM
same,GI50,[5],1800 nM
same,GI50,[6],9250 nM
same,inhibition of growth at 10 µM,[7],68.1%
same,GI50,[8],13100 nM
same,inhibition of growth at 10 µM,[9],51.8%
same,RatioGI50,[10],12
same,inhibition of growth at 10 µM,[11],88.5%
same,inhibition of growth at 10 µM,[12],77.2%
same,GI50,[13],1500 nM
same,GI50,[14],6370 nM
same,GI50,[15],1500 nM
same,inhibition of growth at 10 µM,[16],48%
same,inhibition of growth at 10 µM,[17],73.2%
same,GI50,[18],1800 nM
same,inhibition of growth at 10 µM,[19],117%
same,GI50,[20],4340 nM
same,inhibition of growth at 10 µM,[21],97.2%
same,inhibition of growth at 10 µM,[22],73.3%
same,GI50,[23],> 100000 nM
same,GI50,[24],7150 nM
same,inhibition of growth at 10 µM,[25],48.7%
same,inhibition of growth at 10 µM,[26],43.9%
same,inhibition of growth at 10 µM,[27],15.9%
same,GI50,[28],12700 nM
same,inhibition of growth at 10 µM,[29],72.8%
same,GI50,[30],9130 nM
same,inhibition of growth at 10 µM,[31],68.3%
same,inhibition of growth at 10 µM,[32],54.2%
same,GI50,[33],17700 nM
same,GI50,[34],670 nM
same,inhibition of growth at 10 µM,[35],69.7%
same,inhibition of growth at 10 µM,[36],14.3%
same,GI50,[37],4030 nM
same,inhibition of growth at 10 µM,[38],85.3%
same,inhibition of growth at 10 µM,[39],68.1%
same,GI50,[40],1690 nM
same,inhibition of growth at 10 µM,[41],69.4%
same,GI50,[42],1100 nM
same,inhibition of growth at 10 µM,[43],58.8%
same,inhibition of growth at 10 µM,[44],13.6%
